The source made the active and inactive calls. The rule behind the calls is not given here.
What was measured:
Dengue virus = assay: Inhibition of Dengue virus NS2B-NS3 serine protease expressed in Escherichia coli BL 21 (DE3) at 50 uM preincubated for 15 mins before substrate addition measured after 15 mins by fluorimetric analysis
Method in brief: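 Recombinant NS2B hydrophilic cofactor linked through a glycine linker to NS3pro, His-purified on Ni2+ resin. Enzyme preincubated 15 min with inhibitor at 50 μM. Internally quenched substrate added to 50 μM final. Fluorescence read at ex 320/em 405 nm for 15 min, with initial slope per second as activity. Triplicate runs averaged.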

[1] = molecular target: Genome polyprotein (West Nile virus) (UniProt P06935); assay: Inhibition of West Nile virus NS2B-NS3 serine protease at 50 uM preincubated for 15 mins before substrate addition measured after 15 mins by fluorimetric analysis
Method in brief: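 WNV NS2B-NS3 protease at 150 nM final, preincubated 15 min with inhibitor at 50 μM. Abz-GLKRGG-3-(NO2)Y internally quenched substrate added to 50 μM final. Continuous fluorescence read for 15 min, with initial slope per second as activity.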

[2] = molecular target: Prothrombin (Homo sapiens) (UniProt P00734); assay: Inhibition of thrombin at 25 uM preincubated for 15 mins before Boc-Val-Pro-Arg-AMC substrate addition measured after 10 mins by microtiter fluorescence plate reader analysis
dengue virus type 2 [3] = assay: Antiviral activity against Dengue virus 2 infected in human Huh-7 cells assessed as reduction of viral titers at non-cytotoxic concentration after 24 hrs by reporter gene assay relative to control; assay type: functional
Method in brief: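 Huh-7 cells were infected with wild-type DenV-2 at an MOI of 1 TCID50 per cell. Compounds were added to the supernatants 4 h post-infection, with 1% final DMSO as the diluent control. Infectious titers were determined 24 h post-infection by limiting-dilution assay, with three independent experiments. Cytotoxicity was measured in Huh-7-Fluc cells after 48 h at 37 °C by luciferase read-out and visual inspection.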

dengue virus type 2 [4] = assay: Antiviral activity against Dengue virus 2 infected in human Huh-7 cells assessed as inhibition of viral replication at 1 to 25 uM treated 4 hrs after infection measured after 24 hrs by reporter gene assay; assay type: functional, organism-based
Huh-7 = assay: Cytotoxicity against human HuH7 cells assessed as reduction of cell viability at up to 100 uM after 48 hrs by luciferase assay; assay type: cell-based; conditions: huh-7, 48 h
Method in brief: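 Huh-7-Fluc cells exposed to compounds up to 100 μM for 48 h at 37 °C, 5% CO2. Cells then lysed and luciferase activity read as a surrogate of viability, alongside visual inspection of cells.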

Genome polyprotein (West Nile virus), sequence (P06935 whole entry): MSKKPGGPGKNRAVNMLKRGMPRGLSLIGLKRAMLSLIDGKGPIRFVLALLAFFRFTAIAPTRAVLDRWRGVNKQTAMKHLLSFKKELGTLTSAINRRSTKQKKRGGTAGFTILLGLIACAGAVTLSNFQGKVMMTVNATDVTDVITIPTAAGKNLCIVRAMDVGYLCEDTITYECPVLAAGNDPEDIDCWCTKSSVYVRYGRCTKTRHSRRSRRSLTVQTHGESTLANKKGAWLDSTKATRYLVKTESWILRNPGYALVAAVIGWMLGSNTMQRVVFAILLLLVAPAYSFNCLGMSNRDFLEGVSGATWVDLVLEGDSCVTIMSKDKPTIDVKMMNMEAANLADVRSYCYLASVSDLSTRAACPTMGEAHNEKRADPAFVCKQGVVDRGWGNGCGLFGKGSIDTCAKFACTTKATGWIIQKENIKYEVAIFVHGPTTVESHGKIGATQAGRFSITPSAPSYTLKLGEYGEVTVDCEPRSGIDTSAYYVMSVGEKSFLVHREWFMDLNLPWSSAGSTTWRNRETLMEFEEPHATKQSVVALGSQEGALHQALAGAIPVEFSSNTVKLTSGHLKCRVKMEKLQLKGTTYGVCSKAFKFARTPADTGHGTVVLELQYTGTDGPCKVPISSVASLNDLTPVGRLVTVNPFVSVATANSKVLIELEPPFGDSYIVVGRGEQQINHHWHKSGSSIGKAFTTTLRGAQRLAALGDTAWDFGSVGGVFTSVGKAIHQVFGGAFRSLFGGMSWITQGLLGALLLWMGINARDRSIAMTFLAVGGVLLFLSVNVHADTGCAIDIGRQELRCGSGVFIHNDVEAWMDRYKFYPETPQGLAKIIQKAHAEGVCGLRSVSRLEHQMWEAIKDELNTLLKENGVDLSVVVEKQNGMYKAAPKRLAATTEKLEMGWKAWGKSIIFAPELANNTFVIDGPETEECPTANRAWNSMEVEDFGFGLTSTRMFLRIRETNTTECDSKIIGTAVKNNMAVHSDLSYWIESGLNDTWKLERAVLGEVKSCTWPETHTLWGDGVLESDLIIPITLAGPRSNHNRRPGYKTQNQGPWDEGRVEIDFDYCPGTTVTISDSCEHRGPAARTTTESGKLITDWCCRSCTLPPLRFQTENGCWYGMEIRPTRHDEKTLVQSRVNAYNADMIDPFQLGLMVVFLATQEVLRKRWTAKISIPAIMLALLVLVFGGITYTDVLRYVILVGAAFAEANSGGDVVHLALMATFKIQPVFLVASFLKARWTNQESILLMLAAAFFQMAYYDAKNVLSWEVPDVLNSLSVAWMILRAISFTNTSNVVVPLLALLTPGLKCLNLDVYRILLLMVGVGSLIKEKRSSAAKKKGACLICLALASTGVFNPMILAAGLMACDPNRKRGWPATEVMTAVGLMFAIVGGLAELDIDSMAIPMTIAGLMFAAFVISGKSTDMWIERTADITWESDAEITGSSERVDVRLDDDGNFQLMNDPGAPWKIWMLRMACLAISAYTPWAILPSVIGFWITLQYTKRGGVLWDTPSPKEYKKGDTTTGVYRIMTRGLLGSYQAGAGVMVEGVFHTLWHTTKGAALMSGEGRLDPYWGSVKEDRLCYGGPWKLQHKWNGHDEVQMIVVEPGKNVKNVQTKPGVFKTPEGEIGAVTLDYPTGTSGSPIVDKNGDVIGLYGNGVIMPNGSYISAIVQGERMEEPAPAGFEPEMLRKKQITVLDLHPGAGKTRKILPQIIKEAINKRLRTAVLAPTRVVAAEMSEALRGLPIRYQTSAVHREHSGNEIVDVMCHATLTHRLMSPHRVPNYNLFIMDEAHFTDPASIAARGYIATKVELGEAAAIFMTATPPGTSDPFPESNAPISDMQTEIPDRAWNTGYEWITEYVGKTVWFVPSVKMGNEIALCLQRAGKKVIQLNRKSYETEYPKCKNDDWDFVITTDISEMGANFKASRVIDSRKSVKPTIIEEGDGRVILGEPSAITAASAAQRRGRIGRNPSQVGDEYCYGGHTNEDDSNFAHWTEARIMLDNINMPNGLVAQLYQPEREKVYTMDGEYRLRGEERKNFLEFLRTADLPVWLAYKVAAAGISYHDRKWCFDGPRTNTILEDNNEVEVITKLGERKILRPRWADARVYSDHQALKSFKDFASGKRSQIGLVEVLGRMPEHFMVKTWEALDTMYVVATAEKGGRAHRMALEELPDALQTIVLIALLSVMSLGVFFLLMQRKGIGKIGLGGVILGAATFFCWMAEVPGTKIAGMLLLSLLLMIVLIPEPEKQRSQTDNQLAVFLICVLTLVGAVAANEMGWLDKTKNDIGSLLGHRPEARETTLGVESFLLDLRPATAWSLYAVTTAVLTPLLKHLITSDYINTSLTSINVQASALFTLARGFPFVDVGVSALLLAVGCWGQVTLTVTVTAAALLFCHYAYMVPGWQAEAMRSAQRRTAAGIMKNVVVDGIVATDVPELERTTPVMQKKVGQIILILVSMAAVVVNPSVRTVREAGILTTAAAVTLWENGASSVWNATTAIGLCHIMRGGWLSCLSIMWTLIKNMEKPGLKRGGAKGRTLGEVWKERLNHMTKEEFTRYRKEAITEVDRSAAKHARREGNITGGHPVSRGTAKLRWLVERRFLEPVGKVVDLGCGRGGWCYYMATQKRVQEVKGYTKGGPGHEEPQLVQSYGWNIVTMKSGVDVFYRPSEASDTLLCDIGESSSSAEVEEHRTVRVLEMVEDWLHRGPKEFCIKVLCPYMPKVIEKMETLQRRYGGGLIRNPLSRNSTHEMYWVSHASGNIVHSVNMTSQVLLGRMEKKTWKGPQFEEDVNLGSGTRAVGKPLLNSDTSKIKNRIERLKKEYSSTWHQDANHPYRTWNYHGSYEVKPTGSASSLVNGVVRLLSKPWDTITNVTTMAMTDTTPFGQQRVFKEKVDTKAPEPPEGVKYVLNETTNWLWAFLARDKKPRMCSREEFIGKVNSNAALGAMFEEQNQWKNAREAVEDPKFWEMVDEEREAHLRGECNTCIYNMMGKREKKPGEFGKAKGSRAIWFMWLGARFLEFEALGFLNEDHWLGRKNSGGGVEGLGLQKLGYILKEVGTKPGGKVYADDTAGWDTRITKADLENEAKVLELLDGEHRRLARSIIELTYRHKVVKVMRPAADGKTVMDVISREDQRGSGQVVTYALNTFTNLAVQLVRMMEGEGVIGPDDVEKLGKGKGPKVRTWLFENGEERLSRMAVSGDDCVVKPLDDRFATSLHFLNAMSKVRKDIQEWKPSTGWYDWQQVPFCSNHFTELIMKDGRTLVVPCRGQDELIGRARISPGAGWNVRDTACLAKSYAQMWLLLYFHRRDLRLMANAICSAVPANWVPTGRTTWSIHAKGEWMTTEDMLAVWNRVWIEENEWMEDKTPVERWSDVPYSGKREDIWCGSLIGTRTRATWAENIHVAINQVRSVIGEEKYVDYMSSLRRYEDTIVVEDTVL

SMILES | inhibition (Dengue virus) [%] | also measured
CC(C)(C)NC(=O)C(O)/C=C/c1ccccc1 (stereo unspecified) | 8.2 | 
O=C(/C=C/c1ccccc1)C(=O)NCC1CCCO1 (stereo unspecified) | 28.9 | 
O=C(/C=C/c1ccccc1)C(=O)NCc1ccccn1 | 29.4 | 
O=C(/C=C/c1ccccc1)C(=O)N1CCOCC1 | 30.8 | 
CCCCCNC(=O)C(=O)/C=C/c1ccccc1 | 25.9 | 
CC(C)(C)NC(=O)C1(/C=C/c2ccccc2)CO1 (stereo unspecified) | 12.6 | inhibition [1]: 20.3%; inhibition [2]: 12.1%
CC(C)(C)NC(=O)C(=O)/C=C/c1c[nH]c2ccccc12 | 39.1 | inhibition [1]: 40.6%; fold change (FC) (dengue virus type 2 [3]): 1000; Activity (dengue virus type 2 [4]): Active; Activity (Huh-7): Non-toxic; inhibition [2]: 16.9%
CCC/C=C/C(=O)C(=O)NC(C)(C)C | 4.4 | 
CC(NC(=O)C(=O)/C=C/c1ccccc1)c1ccccc1 (stereo unspecified) | 0 | inhibition [1]: 12.2%; inhibition [2]: 5.1%
COC(=O)[C@H](CO)NC(=O)C(=O)/C=C/c1ccccc1 | 35.1 | inhibition [1]: 27.5%; inhibition [2]: 12.6%
O=C(/C=C/c1ccccc1)C(=O)NC1CCCCC1 | 14.5 | 
CNC(=O)/C=C/c1ccccc1 | 15.2 | 
CC(C)NC(=O)C(=O)/C=C/c1ccccc1 | 23.8 | 
CC(C)(C)NC(=O)C(=O)Cc1ccccc1 | 20.4 | 
O=C(/C=C/c1ccccc1)C(=O)NC1CC1 | 31.2 | inhibition [1]: 20%; inhibition [2]: 17.1%
CC(C)(C)NC(=O)C(=O)C1CC1c1ccccc1 (stereo unspecified) | 7.4 | 
CC(C)(C)NC(=O)C(=O)CCc1ccccc1 | 0 | Activity (dengue virus type 2 [4]): inactive
CC(C)(C)NC(=O)C(=O)c1ccccc1 | 6.9 | 
O=C(/C=C/c1ccccc1)C(=O)NCCO | 26.1 | 
CN(C)C(=O)C(=O)/C=C/c1ccccc1 | 29 | 
O=C(/C=C/c1ccccc1)C(=O)NCc1ccncc1 | 29.9 | 
O=C(/C=C/c1ccccc1)C(=O)NCc1ccccc1 | 14.6 | 
CC(C)(C)NC(=O)C(=O)C1CCCCC1 | 21.5 | 

More lines, main results first:

inhibition (Dengue virus) [%] | SMILES | also measured
13.8 | CN(C)c1ccc(/C=C/C(=O)C(=O)NC(C)(C)C)cc1 | inhibition [1]: 33.9%; inhibition [2]: 28.9%
25.6 | C/C(=C\c1ccccc1)C(=O)C(=O)NC(C)(C)C | inhibition [1]: 0%; inhibition [2]: 5.7%
12.7 | CC(C)(C)NC(=O)C(=O)/C=C/c1ccc([N+](=O)[O-])cc1 | 
29.8 | CC(=O)n1cc(/C=C/C(=O)C(=O)NC(C)(C)C)c2ccccc21 | 
23.3 | COc1ccccc1/C=C/C(=O)C(=O)NC(C)(C)C | 
17.8 | COc1cccc(/C=C/C(=O)C(=O)NC(C)(C)C)c1 | 
16.8 | CC(C)(C)NC(=O)C(=O)/C=C/c1cccc(F)c1 | 
19.6 | C/C(=C\C(=O)C(=O)NC(C)(C)C)c1ccccc1 | 
26.9 | CNC(=O)C(=O)/C=C/c1ccccc1 | 
23.3 | CC(C)(C)NC(=O)C(=O)/C=C/c1cccnc1 | 
15.9 | CC(C)(C)NC(=O)C(=O)/C=C/c1ccc(Cl)cc1 | inhibition [1]: 6.3%; inhibition [2]: 6.7%
27.8 | COc1ccc(/C=C/C(=O)C(=O)NC(C)(C)C)c(OC)c1OC | 
23.9 | CC(C)(C)NC(=O)C(=O)/C=C/c1ccc(F)cc1 | 
40.6 | CC(C)(C)NC(=O)C(=O)/C=C/c1ccc(N)cc1 | inhibition [1]: 39.5%; inhibition [2]: 21.1%
27.7 | CC(C)(C)NC(=O)C(=O)/C=C/c1ccccn1 | 
35.8 | CC(=O)OCCNC(=O)C(=O)/C=C/c1ccccc1 | inhibition [1]: 29.8%; inhibition [2]: 16.3%
32.9 | CC(=O)Nc1ccc(/C=C/C(=O)C(=O)NC(C)(C)C)cc1 | 
16.7 | COc1ccc(/C=C/C(=O)C(=O)NC(C)(C)C)cc1 | inhibition [1]: 27.3%; inhibition [2]: 14.2%
8.9 | CC(C)(C)NC(=O)C(=O)/C=C/c1ccc2ccccc2c1 | 
9.6 | CC(C)(C)NC(=O)C(=O)/C=C/c1cccc([N+](=O)[O-])c1 | 
37.6 | CC(C)(C)NC(=O)C(=O)/C=C/c1ccc(O)cc1 | inhibition [1]: 31.4%; inhibition [2]: 17.3%
13.5 | CC(C)(C)NC(=O)C(=O)/C=C/c1ccc(C#N)cc1 | 
26.3 | CC(C)(C)NC(=O)C(=O)/C=C/c1ccccc1 | inhibition [1]: 20%; inhibition [2]: 19.6%
36.1 | COc1ccc(/C=C/C(=O)C(=O)NC(C)(C)C)cc1OC | inhibition [1]: 31%; Activity (dengue virus type 2 [4]): Active; inhibition [2]: 22.5%
12.9 | CC(C)(C)NC(=O)C(=O)/C=C/c1ccccc1[N+](=O)[O-] | 
27.6 | CC(C)(C)NC(=O)C(=O)/C=C/c1cccs1 | 
18.4 | CC(C)(C)NC(=O)C(=O)/C=C/c1ccncc1 | 
25.5 | CC(C)c1ccc(/C=C/C(=O)C(=O)NC(C)(C)C)cc1 | 
15.1 | CC(C)(C)NC(=O)C(=O)/C=C/c1ccc(Br)cc1 | 
31.3 | Cn1cc(/C=C/C(=O)C(=O)NC(C)(C)C)c2ccccc21 | 
